Consider 6 molecules from ChEMBL document CHEMBL1133651, “Thiazoloindans and thiazolobenzopyrans: a novel class of orally active central dopamine (partial) agonists” (J Med Chem, 2000).

Calls of active or inactive are those of the source. The calls are words filed in the database; no cut-off is given here.

Data set [1] addresses T1, D(2) dopamine receptor (Rattus norvegicus, UniProt P61169). Briefly: Effective concentration was determined as thymidine uptake in CHO-L6 cells transfected with the rat Dopamine receptor D2L by mitogenesis assay (intrinsic activity). The format is functional, cell-based. In a few lines: (§1)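 Mitogenesis assay for agonism: [³H]thymidine uptake measured in CHO-L6 cells transfected with rat D2L receptor. Intrinsic activity expressed relative to quinpirole, taken as full agonist (IA 100%). Means of three determinations.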

For data set [2], the target named is D(2) dopamine receptor (Rattus norvegicus) (UniProt P61169). Briefly: Inhibition of quinpirole (30 nM)-stimulated [3H]thymidine uptake in CHO-L6 cells transfected with the rat Dopamine receptor D2L; NA is not active. The format is functional, cell-based.
Chain of D(2) dopamine receptor (Rattus norvegicus) (P61169 whole entry): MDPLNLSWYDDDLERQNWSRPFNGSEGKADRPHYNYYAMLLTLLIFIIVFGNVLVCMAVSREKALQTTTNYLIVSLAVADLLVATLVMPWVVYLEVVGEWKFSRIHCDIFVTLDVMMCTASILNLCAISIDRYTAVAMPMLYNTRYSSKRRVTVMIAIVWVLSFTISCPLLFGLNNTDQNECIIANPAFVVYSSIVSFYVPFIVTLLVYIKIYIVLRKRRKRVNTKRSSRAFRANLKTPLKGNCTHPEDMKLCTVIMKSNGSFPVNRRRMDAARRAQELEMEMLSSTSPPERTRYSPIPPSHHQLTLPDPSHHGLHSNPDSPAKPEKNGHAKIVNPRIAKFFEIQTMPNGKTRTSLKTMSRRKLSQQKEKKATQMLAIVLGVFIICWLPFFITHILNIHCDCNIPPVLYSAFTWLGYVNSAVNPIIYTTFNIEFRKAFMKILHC
For data set [3] the target is unchanged. Briefly: compound was tested for intrinsic activity for thymidine uptake in CHO-L6 cells transfected with rat Dopamine receptor D2L. It counts as functional, cell-based. In a few lines: as §1
Data set [4] concerns the target T2, D(2) dopamine receptor (Homo sapiens, UniProt P14416). Briefly: in vitro binding affinity was determined on human Dopamine receptor D2L expressed in chinese hamster ovary(CHO) K-1 cells using [3H]NPA as radioligand. It counts as cell-based, CHO-K1. In a few lines: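 Displacement of agonist radioligand [³H]NPA from human D2L receptors expressed in CHO K-1 cells. Ki is the mean of three separate experiments, with results varying by no more than 25%.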

A further data set has as its target T3, D(4) dopamine receptor (Homo sapiens, UniProt P21917).
T3 sequence (P21917 whole entry): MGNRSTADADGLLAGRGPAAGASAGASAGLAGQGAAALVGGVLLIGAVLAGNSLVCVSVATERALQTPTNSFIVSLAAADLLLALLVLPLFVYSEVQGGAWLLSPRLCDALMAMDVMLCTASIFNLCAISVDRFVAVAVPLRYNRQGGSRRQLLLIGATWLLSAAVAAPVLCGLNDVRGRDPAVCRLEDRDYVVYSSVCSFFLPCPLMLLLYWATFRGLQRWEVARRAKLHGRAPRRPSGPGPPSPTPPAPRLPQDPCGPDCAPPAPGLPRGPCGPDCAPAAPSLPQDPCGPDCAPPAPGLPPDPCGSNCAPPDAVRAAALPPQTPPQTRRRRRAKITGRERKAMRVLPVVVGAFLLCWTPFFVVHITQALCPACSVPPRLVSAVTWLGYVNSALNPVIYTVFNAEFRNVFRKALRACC
Nature of the data set: in vitro binding affinity was determined on human Dopamine receptor D4 expressed in chinese hamster ovary(CHO) K-1 cells using [3H]spiperone as radioligand. The format is cell-based, CHO-K1. In a few lines:
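Displacement of [³H]spiperone from human D4.2 receptors expressed in CHO K-1 cells; Ki values are means of three separate experiments, which varied by no more than 25%.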

For data set [5], the target named is D(3) dopamine receptor (Homo sapiens, UniProt P35462). Briefly: in vitro binding affinity was determined on human Dopamine receptor D3 expressed in chinese hamster ovary(CHO) K-1 cells using [3H]spiperone as radioligand. The format is cell-based, CHO-K1.
Chain of D(3) dopamine receptor (Homo sapiens, UniProt P35462) (P35462 whole entry): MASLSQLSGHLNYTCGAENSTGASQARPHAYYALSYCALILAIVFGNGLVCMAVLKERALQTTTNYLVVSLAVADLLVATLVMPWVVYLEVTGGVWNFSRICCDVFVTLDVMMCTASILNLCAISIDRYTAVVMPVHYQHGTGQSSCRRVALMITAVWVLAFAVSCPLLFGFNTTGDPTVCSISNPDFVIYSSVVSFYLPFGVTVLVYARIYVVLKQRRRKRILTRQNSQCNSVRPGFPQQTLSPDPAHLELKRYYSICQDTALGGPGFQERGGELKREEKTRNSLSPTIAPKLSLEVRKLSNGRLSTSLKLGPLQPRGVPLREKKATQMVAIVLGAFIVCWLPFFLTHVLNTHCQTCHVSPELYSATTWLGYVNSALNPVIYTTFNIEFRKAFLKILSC
Data set [6] has as its target T4, D(3) dopamine receptor (Rattus norvegicus, UniProt P19020). Nature of the data set: Effective concentration was determined as thymidine uptake in CHO-L6 cells transfected with the rat Dopamine receptor D3 by mitogenesis assay (intrinsic activity).
Data set [7] is described as follows: Inhibitory concentration of lipid peroxidation (LPO). The format is functional.
Data set [8] has as its target D(3) dopamine receptor (Rattus norvegicus) (UniProt P19020). As to conditions: CHO-L6.
Data set [9] concerns the target T1, D(2) dopamine receptor. Nature of the data set: Effective concentration was determined as thymidine uptake in CHO-L6 cells transfected with the rat Dopamine receptor D2L by mitogenesis assay. It counts as functional, cell-based. In a few lines:
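Agonism read as [³H]thymidine uptake (mitogenesis) in CHO-L6 cells transfected with rat DA D2L receptor; intrinsic activity expressed relative to quinpirole (full agonist, IA 100%); test concentrations 0.1 nM to 1 µM; means of three determinations ± SEM.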

For data set [10], the target named is D(2) dopamine receptor (Rattus norvegicus) (UniProt P61169). Briefly: Inhibition of quinpirole (30 nM)-stimulated [3H]thymidine uptake in CHO-L6 cells transfected with the rat Dopamine receptor D2L; compound is active showing test concentration ranging from 0.1 nM - 1 uM. The format is functional, cell-based.
The target in data set [11] is T2, D(2) dopamine receptor. Nature of the data set: in vitro binding affinity was determined on human Dopamine receptor D2L expressed in chinese hamster ovary(CHO) K-1 cells using [3H]-0437 as radioligand. It counts as cell-based, CHO-K1. In outline: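 Human DA D2L receptor expressed in CHO K-1 cells; agonist radioligand displacement ([³H]N-0437 or [³H]NPA); Ki as mean of three separate experiments, varying by no more than 25%.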

The target in data set [12] is T4, D(3) dopamine receptor. Nature of the data set: Effective concentration was determined as thymidine uptake in CHO-L6 cells transfected with the rat Dopamine receptor D3 by mitogenesis assay. It counts as functional, cell-based.
Data set [13] concerns the target T2, D(2) dopamine receptor. Nature of the data set: in vitro binding affinity was determined on human Dopamine receptor D2L expressed in chinese hamster ovary(CHO) K-1 cells using [3H]spiperone as radioligand. It counts as cell-based, CHO-K1. In a few lines: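 Antagonist binding: displacement of [³H]spiperone from human DA D2L, D3 or D4.2 receptors expressed in CHO K-1 cells; Ki as mean of three separate experiments, varying by no more than 25%; high- and low-affinity Ki reported separately where applicable.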

The target of data set [14] is D(3) dopamine receptor (Rattus norvegicus) (UniProt P19020). As to conditions: CHO-L6. The source holds these as a separate data set.
Chain of D(3) dopamine receptor (Rattus norvegicus) (P19020 whole entry): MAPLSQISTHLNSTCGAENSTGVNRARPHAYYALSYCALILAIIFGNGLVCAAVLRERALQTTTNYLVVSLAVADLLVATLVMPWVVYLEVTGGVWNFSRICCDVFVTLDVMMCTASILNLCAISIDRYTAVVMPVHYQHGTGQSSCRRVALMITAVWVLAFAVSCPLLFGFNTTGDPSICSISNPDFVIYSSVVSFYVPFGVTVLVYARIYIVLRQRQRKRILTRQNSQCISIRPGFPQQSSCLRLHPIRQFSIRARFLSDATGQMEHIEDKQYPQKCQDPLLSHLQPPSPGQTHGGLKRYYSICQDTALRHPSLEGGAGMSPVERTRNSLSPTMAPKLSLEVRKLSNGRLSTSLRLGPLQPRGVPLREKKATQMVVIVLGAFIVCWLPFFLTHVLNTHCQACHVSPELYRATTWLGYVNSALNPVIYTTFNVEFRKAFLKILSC
The nature of data set [15]: Log d of compound was determined. It counts as physicochemical. As to conditions: octanol/water.
Data set [16] deals with D(2) dopamine receptor (Rattus norvegicus) (UniProt P61169). Briefly: Inhibition of quinpirole (30 nM)-stimulated [3H]thymidine uptake in CHO-L6 cells transfected with the rat Dopamine receptor D2L;compound is active showing test concentration ranging from 0.1 nM - 1 uM. The format is functional, cell-based.

A word on the EC50: it is the midpoint of the concentration-response curve. Higher therefore signals a less potent agent. In general, Ki refers to the equilibrium dissociation constant of an inhibitor or competing ligand from its target. A high value points to lower affinity. What is called IC50 is the concentration at which inhibition is half-maximal. A high value points to weaker potency in that assay. A word on the logD: it is the decadic logarithm of the distribution of all forms, ionised or not, between an organic phase and buffer at a given pH. A low value points to a more hydrophilic compound.

T1 sequence (P61169 whole entry): as the sequence (P61169 whole entry) above
T4 sequence (P19020 whole entry): as the sequence (P19020 whole entry) above
T2 sequence (P14416 whole entry): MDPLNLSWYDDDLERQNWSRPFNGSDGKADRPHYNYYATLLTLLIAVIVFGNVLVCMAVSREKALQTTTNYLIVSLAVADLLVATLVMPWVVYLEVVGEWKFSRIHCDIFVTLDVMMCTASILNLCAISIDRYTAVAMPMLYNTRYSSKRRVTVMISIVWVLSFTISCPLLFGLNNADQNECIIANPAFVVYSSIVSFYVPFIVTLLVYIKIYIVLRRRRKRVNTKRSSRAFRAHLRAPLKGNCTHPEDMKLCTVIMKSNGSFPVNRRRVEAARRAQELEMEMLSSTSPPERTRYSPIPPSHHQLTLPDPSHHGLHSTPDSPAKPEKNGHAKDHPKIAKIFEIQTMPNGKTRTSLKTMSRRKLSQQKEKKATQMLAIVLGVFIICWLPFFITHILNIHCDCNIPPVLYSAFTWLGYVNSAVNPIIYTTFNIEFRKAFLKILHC

`CCCN(CCC)C1Cc2ccc3nc(N)sc3c2C1` (centres undefined): the figures for the EC50 on D(2) dopamine receptor [1] and on D(3) dopamine receptor [6] were 18.7 nM and greater than 1000 nM, respectively. Besides, the NA entry in data set [2] is “inactive”. The Intrinsic activity in data set [3] worked out at 71%. Also, the values for the Ki on D(2) dopamine receptor [4] and on D(3) dopamine receptor [5] were 500 nM and 11 nM, respectively. Moreover, the results for the IC50 (at D(4) dopamine receptor; in data set [7]) were greater than 10 µM and 30 µM, respectively. Further, the Inhibitory activity entry in data set [8] was “Active”.
Consider `CCCN(CCC)C1COc2ccc3nc(N)sc3c2C1` (centres undefined), for which the EC50 on D(2) dopamine receptor [9] is 148 nM; on D(3) dopamine receptor [12] it was greater than 1000 nM. The Inhibitory activity entry in [10] and in data set [14] was “Active” throughout. Further, in data set [3], the Intrinsic activity is 7%. Moreover, the Ki on D(2) dopamine receptor [11] turned out to be 47 nM; on D(3) dopamine receptor [5], 510 nM; at D(2) dopamine receptor [13], 5.92 µM. This molecule also registered a concentration for half-maximal inhibition (IC50) in data set [7] of 50 µM.
In data set [15], `CCCNC1Cc2cc3nc(N)sc3cc2C1` (centres undefined) displayed a logD of 0.19. Further, the results for the Ki on D(2) dopamine receptor [4], on D(4) dopamine receptor and at D(3) dopamine receptor [5] were 1350 nM, greater than 3330 nM and greater than 10000 nM, respectively. This molecule yielded an IC50 in data set [7] greater than 100 µM.
On to `CCCN(CCC)C1COc2c(ccc3sc(N)nc23)C1` (centres undefined), for which the Ki on D(2) dopamine receptor [11] came to 536 nM; at D(3) dopamine receptor [5] it was 1400 nM; on D(2) dopamine receptor [13] it was 3.51 µM. The same molecule had an IC50 in data set [7] of 5 µM.
As to `CCCN[C@H]1CCc2nc(N)sc2C1` [PRAMIPEXOLE], in data set [3], the Intrinsic activity came to 90%. At D(3) dopamine receptor [12], this molecule yielded an EC50 of 0.21 nM.
Turning to `CCCN(CCC)C1Cc2cc3nc(N)sc3cc2C1` (centres undefined), in [15], the logD was 1.66. For the same molecule, the concentration for a half-maximal effect (EC50) at D(2) dopamine receptor [1] was 5.7 nM; on D(3) dopamine receptor [6], greater than 1000 nM. The Intrinsic activity in [3] came to 28%. Also, the Ki at D(2) dopamine receptor [4] is 27 nM; at D(4) dopamine receptor, 272 nM; at D(3) dopamine receptor [5], 1.4 nM. Moreover, half-maximal inhibition in data set [7] (IC50) was put at 60 µM. For the same molecule, the Inhibitory activity entry in data set [16] and in data set [14] was “Active” in each case.
